Compound activity from PubChem.
Shown are actives, neighbours in structure and some others; about 2.5% of the full set was active somewhere.
A1 inh – inhibitors of the anti-apoptotic protein A1, read as caspase activation; MEF A1-2A-BIM cells, Caspase-Glo 3/7 luminescence, 3 h; percent of clofoctol response, vehicle zero; caspase activation, % (test concentration not listed); actives 0.066% (n = 330,000);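 active = over half of replicate activation scores above 10%, or exactly half above 10 with the replicate mean above 10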
HGIII-sPLA2 inh – Blocks human group III sPLA2 activity | inhibition, % at 12.2 µM | AID 743126 | QFRET BODIPY PC-A2 liposome hydrolysis, fluorescence | actives 0.56% (n = 370,000);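 active = inhibition above mean plus 3 SD of compounds lying within the high and low control bounds, cut at about 19% in these data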;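 note: 0% = median of test compound wells and 100% = no enzyme DMSO wells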
NTR1 ag – activates human neurotensin receptor 1 | NTR1-U2OS beta-arrestin-GFP spot imaging, agonist mode | activation, % at 20 µM | actives 0.17% (n = 330,000);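 active = activation at or above 40% of the spot to cytoplasm intensity ratio, with at least 20 cells analyzed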;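 note: 0% = DMSO without peptide and 100% = 100 nM NTR1 peptide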
Target sequence (P30989 whole entry, looked up): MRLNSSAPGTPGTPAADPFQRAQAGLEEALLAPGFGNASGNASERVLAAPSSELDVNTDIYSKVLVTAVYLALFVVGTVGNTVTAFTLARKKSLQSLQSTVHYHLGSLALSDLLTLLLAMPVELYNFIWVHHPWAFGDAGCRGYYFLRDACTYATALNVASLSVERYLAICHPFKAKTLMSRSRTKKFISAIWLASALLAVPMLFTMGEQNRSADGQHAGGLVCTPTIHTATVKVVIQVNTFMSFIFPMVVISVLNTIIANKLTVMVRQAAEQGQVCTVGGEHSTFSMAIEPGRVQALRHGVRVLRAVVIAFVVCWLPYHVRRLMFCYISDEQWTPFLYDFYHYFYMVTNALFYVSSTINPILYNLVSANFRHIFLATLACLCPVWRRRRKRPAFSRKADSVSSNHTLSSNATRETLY
Exocytosis inh – lytic granule exocytosis inhibition. inhibition, % at 10 µM. actives 0.66% (n = 360,000). TALL-104 LAMP-1 surface exposure, flow cytometry; cells stimulated with thapsigargin and PMA;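 active = inhibition above about 55%, limit read from the data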
MC4R ag barr – human MC4R agonism via beta-arrestin. U2OS MC4R beta-arrestin complementation, luminescence; percent of melanotan II response, DMSO zero. activation, % at 8.9 µM. actives 0.98% (n = 360,000). AID 540308;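 active = activation above a per-plate cutoff, the mean activation of sample wells on that plate plus 3 SD, cut at about 8% in these data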
MC4R antagonist – antagonists of human melanocortin 4 receptor (MC4R); MC4R-expressing cells, MTII-stimulated cAMP, LANCE TR-FRET; inhibition, % at 6.5 µM; actives 0.48% (n = 360,000);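 active = inhibition above its plate's cutoff, the mean of tested wells on that plate plus 3 SD, cut at about 29% in these data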;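 note: 0% = Melanotan II alone and 100% = Melanotan II plus saturating MCL0020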
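System: U2OS cells stably expressing human melanocortin 4 receptor (MC4R). Reagent: Melanotan II challenge after compound preincubation. Doses: 6.5 µM. Times: 30-min compound, 1-h challenge, 1-h detection, room temperature. Measured by: TR-FRET with Eu-cAMP and labeled anti-cAMP, 671 nm. Replicates: singlicate.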
U2OS cAMP counter – counter-screen for MC4R antagonists: nonselective cAMP signaling inhibitors; parental U2OS, forskolin cAMP, LANCE TR-FRET; actives 26% (n = 1,600); inhibition, % at 6.5 µM; AID 602193; shares compounds with MC4R antagonist;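 active = mean inhibition over triplicates above the low-control well mean plus 3 SD, set per campaign, cut at about 13% in these data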;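 note: signal is single emission at 671 nm which falls as cellular cAMP rises; 0% = forskolin-stimulated wells and 100% = buffer without forskolin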
MC4R cAMP antag – human MC4R cAMP antagonism confirmation; shares compounds with MC4R antagonist; MC4R-expressing cells, MTII-stimulated cAMP, TR-FRET; inhibition, % at 6.5 µM; actives 27% (n = 1,600); AID 602195; in the data active = inhibition above about 29%;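 note: 0% = agonist stimulated wells alone and 100% = agonist stimulated wells plus saturating reference antagonist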
The depositor's hits bear a star.

Screening Cc1cccc(NC(=O)CCN2C(=O)c3cccc([N+](=O)[O-])c3C2=O)c1 returned A1 inh 0, HGIII-sPLA2 inh 12, NTR1 ag -1, Exocytosis inh 3, MC4R ag barr -2, MC4R antagonist 31*, U2OS cAMP counter 16* and MC4R cAMP antag 29*.
For CCc1sc(C(=O)N2CCN(C(=O)c3ccccc3)CC2)cc1C the results were A1 inh -1, HGIII-sPLA2 inh 1, NTR1 ag -1, Exocytosis inh -2, MC4R ag barr -1 and MC4R antagonist -2.
Screening CC(=O)CSc1nc(-c2cccs2)c(C#N)c(=O)[nH]1 returned HGIII-sPLA2 inh -23, NTR1 ag 0, Exocytosis inh 0, MC4R ag barr 1, MC4R antagonist 46*, U2OS cAMP counter 36* and MC4R cAMP antag 60*.
Screening Cc1ccc(NCCC(=O)c2cccs2)cc1 returned A1 inh -5, HGIII-sPLA2 inh 4, NTR1 ag 1, Exocytosis inh -1, MC4R ag barr -1 and MC4R antagonist -10.
CCOC(=O)CNC(=O)CSc1nc2c(C)cccc2cc1CC was read as A1 inh 0, HGIII-sPLA2 inh 4, NTR1 ag 0, Exocytosis inh -1, MC4R ag barr 2, MC4R antagonist 34*, U2OS cAMP counter 0 and MC4R cAMP antag 5.
Screening Cc1ccc(C2C(C(=O)c3cc4ccccc4o3)=C(O)C(=O)N2c2cc(C)on2)cc1 (stereo not given) returned A1 inh 0, HGIII-sPLA2 inh -8, NTR1 ag 1, Exocytosis inh 5, MC4R ag barr -1, MC4R antagonist 32*, U2OS cAMP counter 9 and MC4R cAMP antag 5.
C[C@@H]1CN([C@@H](C)CO)C(=O)CCCn2nncc2CO[C@H]1CN(C)Cc1cccnc1 was read as HGIII-sPLA2 inh 6, Exocytosis inh 6, MC4R ag barr 1, MC4R antagonist 29*, U2OS cAMP counter -4 and MC4R cAMP antag -19.
`CN(Cc1ccccc1)c1nc(N)nc(Cl)c1C=O` gave A1 inh 1, HGIII-sPLA2 inh 3, NTR1 ag 8, Exocytosis inh 3, MC4R ag barr -1, MC4R antagonist 34*, U2OS cAMP counter 17* and MC4R cAMP antag 8.
For COc1ccc(Nc2nc(-c3cccs3)cs2)cc1 the results were A1 inh -5, HGIII-sPLA2 inh 2 and NTR1 ag 1.
For CCOC(=O)CC[C@@H]1CC[C@]2(CCCN(C(=O)c3ccno3)C2)O1 the results were HGIII-sPLA2 inh 0.
Screening CCOC(=O)c1ccc(NC(=O)CSc2nnc(-c3cc(-c4ccccc4)n[nH]3)n2N)cc1 returned HGIII-sPLA2 inh 5.
Screening CC1(C)C2CC[C@]3(C)C(CC=C4[C@@H]5C[C@](C)(CO)CC[C@]5(C(=O)O)CC[C@]43C)[C@@]2(C)CC[C@@H]1O (stereo not given in full) returned A1 inh -1, NTR1 ag -3, Exocytosis inh -8, MC4R ag barr 0 and MC4R antagonist 5.
Screening O=C1CCC(c2ccccc2)c2ccccc21 (stereo not given) returned A1 inh 0, HGIII-sPLA2 inh 0, NTR1 ag 1, Exocytosis inh -9, MC4R ag barr 2 and MC4R antagonist -8.
Screening CCOC(=O)c1sc(=S)n(-c2ccccc2)c1N returned A1 inh 0, HGIII-sPLA2 inh 7, NTR1 ag 4, Exocytosis inh 26, MC4R ag barr -1 and MC4R antagonist 1.
For O=C(CNC(=O)C(c1ccccc1)c1ccccc1)OCc1ccccc1 the results were A1 inh -1, HGIII-sPLA2 inh -5, NTR1 ag 0, Exocytosis inh 5, MC4R ag barr 0, MC4R antagonist 30*, U2OS cAMP counter 13 and MC4R cAMP antag 19.
CCN1CCc2c(sc(NC(=O)COc3ccccc3)c2C(=O)OC)C1 was read as A1 inh 1, HGIII-sPLA2 inh -7, NTR1 ag 0, Exocytosis inh -1, MC4R ag barr -2 and MC4R antagonist -3.
